Data reported in ChEMBL document CHEMBL6134855, “Peptidomimetics Activating the Proteasome: A New Perspective for Parkinson's Treatment” (J Med Chem, 2025).
Activity calls are given as the source filed them. No cut-off for these calls is given here. Where a SMILES comes first, the peptide text is derived from it. [ ]: non-standard residue; d: D form. N(4-MeOBn)Gly = COc1ccc(CNCC(=O)O)cc1; NMeY = CN[C@@H](Cc1ccc(O)cc1)C(=O)O; Gly(N-CH2CH2OH) = O=C(O)CNCCO; NMeK = CN[C@@H](CCCCN)C(=O)O; Nlys = NCCCCNCC(=O)O

Experiments:
[1] = target: T1, 20S proteasome (Homo sapiens) (UniProt P49721+P20618+P28074+P28062+P28065+P28072+P25786+P25787+P25788+P25789+P28066+P60900+O14818+Q8TAA3+P40306+A5LHX3+P49720+P28070+Q99436); assay: Activation of human erythrocyte-derived 20S proteasome chymotrypsin-like activity using Suc-LLVY-AMC as substrate at 1.0 to 50 uM measured every two mins for 60 mins by fluorescence based analysis; settings: filed as activator, dose 1-50 µM
[2] = target: T1, 20S proteasome (Homo sapiens); assay: Activation of human erythrocyte-derived 20S proteasome using Dabcyl-EDANS as FRET-type substrate at 1.0 to 50 uM measured every two mins for 60 mins by fluorescence based analysis; type: cell-based; settings: filed as activator, dose 1-50 µM
Outline: (§1)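 Latent human 20S proteasome (0.002 mg/mL, 2.8 nM) in 50 mM Tris/HCl pH 8.0 with 2% DMSO. AMC substrates at 100 μM final (ex 380/em 460 nm); Dabcyl-EDANS at 15 μM final (ex 335/em 493 nm). Modulators at 1.0–50 μM; TAT- or 6R-containing constructs at 0.5–10 μM. Read every 2 min for 60 min at 37 °C. Activity relative to DMSO-treated proteasome (100%). ≥3 independent replicates.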

[3] = target: T1, 20S proteasome (Homo sapiens); assay: Activation of human erythrocyte-derived 20S proteasome using Dabcyl-EDANS as FRET-type substrate at lower concentration measured every two mins for 60 mins by fluorescence based analysis; type: cell-based; settings: filed as activator; outline: as §1
[4] = target: T1, 20S proteasome (Homo sapiens); assay: Activation of human erythrocyte-derived 20S proteasome caspase-like activity using Z-LLE-AMC as substrate at lower concentration measured every two mins for 60 mins by fluorescence based analysis; settings: filed as activator; outline: as §1
[5] = target: T1, 20S proteasome (Homo sapiens); assay: Activation of human erythrocyte-derived 20S proteasome chymotrypsin-like activity using Suc-LLVY-AMC as substrate at lower concentration measured every two mins for 60 mins by fluorescence based analysis; settings: filed as activator; outline: as §1
[6] = Proteolytic stability of compound in human plasma assessed as protease-mediated degradation by measuring compound remaining at 200 uM incubated for 30 mins by UHPLC analysis; type: ADME, cell-free; settings: read-out: Stability
Outline: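 Compound (200 μM final, dissolved in water) incubated in human serum at 37 °C for 30 min. Samples every 5 min quenched 1:1 with 6% TCA and centrifuged. Supernatant analysed by UHPLC (UV 223 nm) for intact compound; cleavage sites identified by MS.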

[7] = target: T1, 20S proteasome (Homo sapiens); assay: Activation of human erythrocyte-derived 20S proteasome trypsin-like activity using Boc-LRR-AMC as substrate at lower concentration measured every two mins for 60 mins by fluorescence based analysis; settings: filed as activator; outline: as §1
[8] = target: T1, 20S proteasome (Homo sapiens); assay: Activation of human erythrocyte-derived 20S proteasome using Dabcyl-EDANS as FRET-type substrate assessed as fold increase in activity at 1.0 to 50 uM measured every two mins for 60 mins by fluorescence based analysis relative to control; type: cell-based; settings: filed as activator, dose 1-50 µM; outline: as §1
[9] = target: T1, 20S proteasome (Homo sapiens); assay: Activation of human erythrocyte-derived 20S proteasome chymotrypsin-like activity using Suc-LLVY-AMC as substrate assessed as fold increase in activity at 1.0 to 50 uM measured every two mins for 60 mins by fluorescence based analysis relative to control; settings: filed as activator, dose 1-50 µM; outline: as §1
[10] = target: T1, 20S proteasome (Homo sapiens); assay: Activation of human erythrocyte-derived 20S proteasome chymotrypsin-like activity using Suc-LLVY-AMC as substrate at 1 uM measured every two mins for 60 mins by fluorescence based analysis; settings: filed as activator; outline: as §1
[11] = target: T1, 20S proteasome (Homo sapiens); assay: Activation of human erythrocyte-derived 20S proteasome chymotrypsin-like activity using succinyl-LeuLeuValTyr-AMC as substrate assessed as fold increase in activity incubated for 1 hr by fluorescence based analysis relative to control; settings: filed as activator
Outline: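 h20S proteasome 0.002 mg/mL (2.8 nM) in 50 mM Tris/HCl pH 8.0, 2% DMSO final. Suc-LLVY-AMC 100 μM final. Modulators 1.0–50 μM (TAT/6R constructs 0.5–10 μM). AMC fluorescence ex 380/em 460 nm read every 2 min for 60 min at 37 °C. Activity relative to DMSO-treated latent proteasome (100%); ≥3 replicates.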

[12] = target: T1, 20S proteasome (Homo sapiens); assay: Activation of human erythrocyte-derived 20S proteasome chymotrypsin-like activity using Suc-LLVY-AMC as substrate at higher concentration measured every two mins for 60 mins by fluorescence based analysis; settings: filed as activator; outline: as §1
[13] = Permeability of compound in PBS incubated for 22 hrs by PAMPA-BBB assay; type: ADME
Outline: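 PAMPA-BBB with a 2% porcine brain lipid membrane. Compounds were diluted from 10 mM aqueous stocks to 500 μM in 0.1 M PBS containing 5% DMSO and incubated 22 h at 37 °C with shaking at 250 rpm. Read-out was fluorescence after reaction with 0.02% fluorescamine (absorbance at 290 nm for propranolol). Pe calculated as linear permeation velocity. Three biological replicates.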

Compound: C[C@@H](O)[C@H](NC(=O)[C@H](Cc1ccccc1)NC(=O)[C@H](Cc1ccc(O)cc1)NC(=O)CNCCCCN)C(=O)NCC(=O)N[C@@H](CO)C(=O)N[C@@H](CCCCN)C(=O)N[C@@H](CC(=O)O)C(=O)N[C@@H](Cc1c[nH]c2ccccc12)C(=O)N[C@@H](CCCNC(=N)N)C(=O)N(CCO)CC(=O)N[C@@H](Cc1ccc(O)cc1)C(=O)N[C@@H](Cc1ccc(O)cc1)C(=O)N[C@@H](CO)C(=O)O (H-[Nlys]YFTGSKDWR[Gly(N-CH2CH2OH)]YYS-OH)
- Activity [1]: Active; Lower Capacity Of Activation Is Observed
- Activity [2]: Active

Compound: CN[C@@H](CCCCN)C(=O)N(C)[C@@H](Cc1ccc(O)cc1)C(=O)N[C@@H](Cc1ccccc1)C(=O)N[C@H](C(=O)NCC(=O)N[C@@H](CO)C(=O)N[C@@H](CCCCN)C(=O)N[C@@H](CC(=O)O)C(=O)N[C@@H](Cc1c[nH]c2ccccc12)C(=O)N[C@@H](CCCNC(=N)N)C(=O)N[C@@H](CO)C(=O)N[C@@H](Cc1ccc(O)cc1)C(=O)N[C@@H](Cc1ccc(O)cc1)C(=O)N[C@@H](CO)C(=O)O)[C@@H](C)O (H-[NMeK][NMeY]FTGSKDWRSYYS-OH)
- Activity [2]: Active

Compound: COc1ccc(CN(CC(=O)N[C@@H](CCCNC(=N)N)C(=O)N[C@@H](CCCNC(=N)N)C(=O)N[C@@H](Cc2ccc(O)cc2)C(=O)N[C@@H](Cc2ccc(O)cc2)C(=O)N[C@@H](CO)C(=O)O)C(=O)[C@H](CC(=O)O)NC(=O)[C@H](CCCCN)NC(=O)[C@H](CO)NC(=O)CNC(=O)[C@@H](NC(=O)[C@H](Cc2ccccc2)NC(=O)[C@H](Cc2ccc(O)cc2)NC(=O)[C@@H](N)CCCCN)[C@@H](C)O)cc1 (H-KYFTGSKD[N(4-MeOBn)Gly]RRYYS-OH)
- Activity [3]: Active
- Activity [2]: Active
- Activity [4]: Weak_effect
- Activity [5]: Active
- remaining at 0.5 h, 200 µM [6]: < 30%
- Activity [7]: Weak_effect

Compound: C[C@@H](O)[C@H](NC(=O)[C@H](Cc1ccccc1)NC(=O)[C@H](Cc1ccc(O)cc1)NC(=O)CNCCCCN)C(=O)NCC(=O)N[C@@H](CO)C(=O)N[C@@H](CCCCN)C(=O)N[C@@H](CC(=O)O)C(=O)N[C@@H](Cc1ccc(O)cc1)C(=O)N[C@@H](CCCNC(=N)N)C(=O)N[C@@H](CCCNC(=N)N)C(=O)N[C@@H](Cc1ccc(O)cc1)C(=O)N[C@@H](Cc1ccc(O)cc1)C(=O)N[C@@H](CO)C(=O)O (H-[Nlys]YFTGSKDYRRYYS-OH)
- Activity [3]: Active
- Activity [2]: Active
- Activity [5]: Active

Compound: H-KYFTGSKDWRSYYS-OH
- fold change (FC) [8]: 12
- fold change (FC) [9]: 8
- remaining at 0.5 h, 200 µM [6]: ≤ 10%

Compound: COc1ccc(CN(CC(=O)N[C@@H](Cc2ccccc2)C(=O)N[C@H](C(=O)NCC(=O)N[C@@H](CO)C(=O)N[C@@H](CCCCN)C(=O)N[C@@H](CC(=O)O)C(=O)N[C@@H](Cc2ccc(O)cc2)C(=O)N[C@@H](CCCNC(=N)N)C(=O)N[C@@H](CCCNC(=N)N)C(=O)N[C@@H](Cc2ccc(O)cc2)C(=O)N[C@@H](Cc2ccc(O)cc2)C(=O)N[C@@H](CO)C(=O)O)[C@@H](C)O)C(=O)[C@@H](N)CCCCN)cc1 (H-K[N(4-MeOBn)Gly]FTGSKDYRRYYS-OH)
- Activity [10]: Moderate_effect

Compound: N=C(N)NCCC[C@H](NC(=O)CN)C(=O)N[C@@H](CCCCN)C(=O)N[C@@H](CCCCN)C(=O)N[C@@H](CCCNC(=N)N)C(=O)N[C@@H](CCCNC(=N)N)C(=O)N[C@@H](CCC(N)=O)C(=O)N1Cc2ccccc2CC1C(=O)N1[C@@H](C(=O)N[C@@H](CCCNC(=N)N)C(=O)N2CCC[C@H]2C(=O)N[C@@H](CO)C(=O)O)C[C@@H]2CCCC[C@@H]21 (some centres not stated)
- fold change (FC) [11]: 8

Compound: C[C@@H](O)[C@H](NC(=O)[C@H](Cc1ccccc1)NC(=O)[C@H](Cc1ccc(O)cc1)NC(=O)[C@@H](N)CCCCN)C(=O)NCC(=O)N[C@@H](CO)C(=O)N(CCCCN)CC(=O)N[C@@H](CC(=O)O)C(=O)N[C@@H](Cc1ccc(O)cc1)C(=O)N[C@@H](CCCNC(=N)N)C(=O)N[C@@H](CCCNC(=N)N)C(=O)N[C@@H](Cc1ccc(O)cc1)C(=O)N[C@@H](Cc1ccc(O)cc1)C(=O)N[C@@H](CO)C(=O)O (H-KYFTGS[Nlys]DYRRYYS-OH)
- Activity [12]: Active

Compound: C[C@@H](O)[C@H](NC(=O)[C@H](Cc1ccccc1)NC(=O)[C@H](Cc1ccc(O)cc1)NC(=O)CNCCCCN)C(=O)NCC(=O)N[C@@H](CO)C(=O)N[C@@H](CCCCN)C(=O)N[C@@H](CC(=O)O)C(=O)N[C@@H](Cc1c[nH]c2ccccc12)C(=O)N[C@@H](CCCNC(=N)N)C(=O)N[C@@H](CO)C(=O)N[C@@H](Cc1ccc(O)cc1)C(=O)N[C@@H](Cc1ccc(O)cc1)C(=O)N[C@@H](CO)C(=O)O (H-[Nlys]YFTGSKDWRSYYS-OH)
- permeability [13]: Impermeable

Compound: NCCCC[C@H](NC(=O)[C@H](CCCCN)NC(=O)[C@@H](N)CCCCN)C(=O)Nc1cc(NC(=O)[C@H](CCCCN)NC(=O)[C@H](CCCCN)NC(=O)[C@@H](N)CCCCN)cc(NC(=O)[C@H](CCCCN)NC(=O)[C@H](CCCCN)NC(=O)[C@@H](N)CCCCN)c1
- fold change (FC) [11]: 10

Compound: H-KYFTGSKDYRRYYS-OH
- Activity [3]: Active
- Activity [5]: Active
- remaining at 0.5 h, 200 µM [6]: ≤ 10%

Compound: COc1ccc(CN(CC(=O)N[C@@H](CCCNC(=N)N)C(=O)N[C@@H](CCCNC(=N)N)C(=O)N[C@@H](Cc2ccc(O)cc2)C(=O)N[C@@H](Cc2ccc(O)cc2)C(=O)N[C@@H](CO)C(=O)O)C(=O)[C@H](CC(=O)O)NC(=O)[C@H](CCCCN)NC(=O)[C@H](CO)NC(=O)CNC(=O)[C@@H](NC(=O)[C@H](Cc2ccccc2)NC(=O)CN(Cc2ccc(OC)cc2)C(=O)[C@@H](N)CCCCN)[C@@H](C)O)cc1 (H-K[N(4-MeOBn)Gly]FTGSKD[N(4-MeOBn)Gly]RRYYS-OH)
- Activity [3]: Active
- Activity [2]: Active
- Activity [4]: Weak_effect
- Activity [5]: Active
- Activity [7]: Weak_effect

Compound: C[C@@H](O)[C@H](NC(=O)[C@H](Cc1ccccc1)NC(=O)[C@H](Cc1ccc(O)cc1)NC(=O)[C@@H](N)CCCCN)C(=O)NCC(=O)N[C@@H](CO)C(=O)N[C@@H](CCCCN)C(=O)N[C@@H](CC(=O)O)C(=O)N[C@@H](Cc1c[nH]c2ccccc12)C(=O)N[C@@H](CCCNC(=N)N)C(=O)N(CCO)CC(=O)N[C@@H](Cc1ccc(O)cc1)C(=O)N[C@@H](Cc1ccc(O)cc1)C(=O)N[C@@H](CO)C(=O)O (H-KYFTGSKDWR[Gly(N-CH2CH2OH)]YYS-OH)
- Activity [1]: Active; Lower Capacity Of Activation Is Observed
- Activity [2]: Active

Compound: C[C@@H](O)[C@H](NC(=O)[C@H](Cc1ccccc1)NC(=O)[C@H](Cc1ccc(O)cc1)NC(=O)CNCCCCN)C(=O)NCC(=O)N[C@@H](CO)C(=O)N(CCCCN)CC(=O)N[C@@H](CC(=O)O)C(=O)N[C@@H](Cc1ccc(O)cc1)C(=O)N[C@@H](CCCNC(=N)N)C(=O)N[C@@H](CCCNC(=N)N)C(=O)N[C@@H](Cc1ccc(O)cc1)C(=O)N[C@@H](Cc1ccc(O)cc1)C(=O)N[C@@H](CO)C(=O)O (H-[Nlys]YFTGS[Nlys]DYRRYYS-OH)
- Activity [10]: Moderate_effect
- Activity [12]: Active
